Experimental data as given in PMC8764296 (International Journal of Nanomedicine, 2022).

Assay: Liver microsomal stability
Assay type: in vitro ADME
Settings: mouse liver microsomes 0.5 mg/mL, 50 μM, 37 °C, 4 hours incubation
Procedure, shortened: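 Compound at 50 μM (in vehicle or micelles), with coumarin as control, was preincubated 5 min at 37 °C with mouse liver microsomes (0.5 mg/mL) in PBS pH 7.4. Reactions were started with an NADPH-generating system (3 mM NADPH, 7.2 mM MgCl2, 6 mM G6P, 3 unit G6PDH) and sampled at 0, 5, 30 min and 1, 2, 4 h. Samples were DMSO-extracted for HPLC. ke from lnC versus t gave t1/2 and CL. Triplicate, mean and SD.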

level remaining in liver microsome: 10.7 ± 2.2%
Structure (SMILES): O=c1ccc2ccccc2o1 [Coumarin]
